Experimental data gathered from unrelated publications.
Compare with care: the assays were run in different laboratories.
Target: Ribosomal protein S6 kinase beta-1 (RPS6KB1, Homo sapiens, UniProt P23443)

O=C(NS(=O)(=O)c1ccc(NCC2CCOCC2)c([N+](=O)[O-])c1)c1ccc(N2CCN(Cc3ccc(C(F)(F)F)cc3-c3ccc(Cl)cc3)CC2)cc1Oc1cnc2[nH]ccc2c1
remaining binding (cell-free assay, competition with immobilised ligand; 1 µM): 81%

N[C@@H]1CCN(c2nccc(-c3cnn4ncccc34)n2)C1
remaining binding (binding; 1 µM): 100%

C=CC(=O)N1CCC(C(=O)NCC(=O)N2CCN(c3nc(-c4cnc(N)nc4C(F)F)nc(N4CCOCC4)n3)CC2)CC1
remaining binding (binding, competition with immobilised ligand; 1 µM): 56%

CNC(=O)c1ccc(Nc2ncc(C(F)(F)F)c(NCc3nccnc3N(C)S(C)(=O)=O)n2)cc1
remaining binding (cell-free assay, competition with immobilised ligand; 0.1 µM): 96%

COc1cnc(Nc2cccc(S(N)(=O)=O)c2)nc1N1CCN(c2ccccc2)C(=O)C1
remaining binding (binding, competition with immobilised ligand; 1 µM): 71%

O=C(NCC1CCOCC1)c1n[nH]cc1NC(=O)c1c(F)cccc1F
remaining binding (binding, competition with immobilised ligand; 1 µM): 87%

O=C(c1ccc(Nc2nccc(-c3cc4ccccc4s3)n2)cc1)N1CCC(N2CCCC2)CC1
remaining binding (binding, competition with immobilised ligand; 1 µM): 79%

Nc1ncc2c(n1)-c1c([nH]c3ccc(C#CC4CC4)cc13)CCCC2
remaining binding (binding, competition with immobilised ligand; 1 µM): 72%

O=C(c1ccc(Nc2ncc(Cl)c(-c3cc4ccccc4s3)n2)cc1)N1CCC(N2CCCC2)CC1
remaining binding (binding, competition with immobilised ligand; 1 µM): 37%

c1cnn2ncc(-c3ccnc(N4CCC45COC5)n3)c2c1
remaining binding (binding; 1 µM): 66%

Cc1cnc(Nc2ccc(C(=O)N3CCC(N4CCCC4)CC3)cc2)nc1-c1cc2ccccc2s1
remaining binding (binding, competition with immobilised ligand; 1 µM): 36%

O=C(NC[C@@H]1[C@H]2CN(C(=O)OCc3cc(C(F)(F)F)cc(C(F)(F)F)c3)C[C@@H]12)c1ccc2[nH]nnc2c1
remaining binding (cell-free assay, competition with immobilised ligand; 1 µM): 86%

C[C@H]1CCN(c2nccc(-c3cnn4ncccc34)n2)C1
remaining binding (binding; 1 µM): 81%

CCN1CCN(Cc2ccc(C(=O)Nc3ccc(C)c(Oc4ccc5c(c4)CC(=O)N5)c3)cc2C(F)(F)F)CC1
remaining binding (binding, competition with immobilised ligand; 1 µM): 100%

CN(C)c1ncc(F)c(-c2cnn3ncccc23)n1
remaining binding (binding; 1 µM): 78%

N#CC1(c2ccccn2)CCN(Cc2cc(C(=O)N3CCCC3)c(=O)n3ccccc23)CC1
remaining binding (binding, competition with immobilised ligand; 1 µM): 34%

F[C@@H]1CCN(c2nccc(-c3cnn4ncccc34)n2)C1
remaining binding (binding; 1 µM): 100%

CCC(=N\O)/C(C)=C/c1ccc(F)cc1
remaining binding (cell-free assay, competition with immobilised ligand; 1 µM): 66%

c1cncc(-c2cccc(Nc3nccc(NC4CCCCC4)n3)c2)c1
remaining binding (binding, competition with immobilised ligand; 10 µM): 64%

CN(C)c1nccc(-c2cnn3ncccc23)n1
remaining binding (binding; 1 µM): 100%

C[C@@H](c1cccc(C#N)c1)n1cc(Cl)cc(C(N)=O)c1=N
remaining binding (cell-free assay, competition with immobilised ligand; 1 µM): 100%
